Assay results taken from ChEMBL document CHEMBL1806456, “Chemistry of ecteinascidins. Part 3: preparation of 2'-N-acyl derivatives of ecteinascidin 770 and evaluation of cytotoxicity” (Bioorg Med Chem, 2011).

Legend:
Type in all cases: functional, cell-based
[1] = test system: QG-56; assay: Cytotoxicity against human QG56 cells after 4 days by MTT assay; conditions: QG-56, 96 h
Summary of the method: (§1)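 Cells seeded as single-cell suspension, 2 × 10³ cells/well, onto serially diluted compounds in microplates; cultured 4 d. Viable cells counted with a cell counting kit. IC50 taken as concentration giving 50% growth inhibition relative to untreated control.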

[2] = test system: DU-145; assay: Cytotoxicity against human DU145 cells after 4 days by MTT assay; conditions: DU-145, 96 h; summary of the method: as §1
[3] = test system: HCT-116; assay: Cytotoxicity against human HCT116 cells after 4 days by MTT assay; conditions: HCT-116, 96 h; summary of the method: as §1

SMILES	IC50 [1]	IC50 [2]	IC50 [3]
COc1cc2c(cc1O)CCN(C(=O)c1c[nH]c3ccccc13)[C@]21CS[C@@H]2c3c(OC(C)=O)c(C)c4c(c3[C@@H](COC1=O)N1[C@@H]2[C@H]2c3c(cc(C)c(OC)c3O)C[C@@H]([C@@H]1C#N)N2C)OCO4	0.46 nM	0.45 nM	0.16 nM
C=CCOc1cc2c(cc1OC)[C@@]1(CS[C@@H]3c4c(OC(C)=O)c(C)c5c(c4[C@@H](COC1=O)N1[C@@H]3[C@H]3c4c(cc(C)c(OC)c4OCC=C)C[C@@H]([C@@H]1C#N)N3C)OCO5)NCC2	160 nM	100 nM	54 nM
C=CCOc1cc2c(cc1OC)[C@@]1(CS[C@@H]3c4c(OC(C)=O)c(C)c5c(c4[C@@H](COC1=O)N1[C@@H]3[C@H]3c4c(cc(C)c(OC)c4O)C[C@@H]([C@@H]1C#N)N3C)OCO5)NCC2	12 nM	7.1 nM	2.4 nM
C=CCOc1cc2c(cc1OC)[C@@]1(CS[C@@H]3c4c(OC(C)=O)c(C)c5c(c4[C@@H](COC1=O)N1[C@@H]3[C@H]3c4c(cc(C)c(OC)c4OCC=C)C[C@@H]([C@@H]1C#N)N3C)OCO5)N(CC=C)CC2	> 1000 nM	> 1000 nM	620 nM
C=CCN1CCc2cc(O)c(OC)cc2[C@@]12CS[C@@H]1c3c(OC(C)=O)c(C)c4c(c3[C@@H](COC2=O)N2[C@@H]1[C@H]1c3c(cc(C)c(OC)c3O)C[C@@H]([C@@H]2C#N)N1C)OCO4	1.8 nM	1.2 nM	0.5 nM
C=CCOc1cc2c(cc1OC)[C@@]1(CS[C@@H]3c4c(OC(C)=O)c(C)c5c(c4[C@@H](COC1=O)N1[C@@H]3[C@H]3c4c(cc(C)c(OC)c4OCC=C)C[C@@H]([C@@H]1C#N)N3C)OCO5)N(C(=O)c1c[nH]c3ccccc13)CC2	> 1000 nM	> 1000 nM	0.45 nM
C=CCOc1cc2c(cc1OC)[C@@]1(CS[C@@H]3c4c(OC(C)=O)c(C)c5c(c4[C@@H](COC1=O)N1[C@@H]3[C@H]3c4c(cc(C)c(OC)c4OCC=C)C[C@@H]([C@@H]1C#N)N3C)OCO5)N(C(=O)c1ccccc1)CC2	690 nM	540 nM	190 nM
C=CCOc1cc2c(cc1OC)[C@@]1(CS[C@@H]3c4c(OC(C)=O)c(C)c5c(c4[C@@H](COC1=O)N1[C@@H]3[C@H]3c4c(cc(C)c(OC)c4OCC=C)C[C@@H]([C@@H]1C#N)N3C)OCO5)N(C(=O)c1ccc([N+](=O)[O-])cc1)CC2	790 nM	590 nM	260 nM
C=CCOc1cc2c(cc1OC)[C@@]1(CS[C@@H]3c4c(OC(C)=O)c(C)c5c(c4[C@@H](COC1=O)N1[C@@H]3[C@H]3c4c(cc(C)c(OC)c4OCC=C)C[C@@H]([C@@H]1C#N)N3C)OCO5)N(C(=O)c1cccc([N+](=O)[O-])c1)CC2	520 nM	270 nM	180 nM
C=CCOc1cc2c(cc1OC)[C@@]1(CS[C@@H]3c4c(OC(C)=O)c(C)c5c(c4[C@@H](COC1=O)N1[C@@H]3[C@H]3c4c(cc(C)c(OC)c4OCC=C)C[C@@H]([C@@H]1C#N)N3C)OCO5)N(C(=O)c1ccncc1)CC2	790 nM	590 nM	280 nM
C=CCOc1cc2c(cc1OC)[C@@]1(CS[C@@H]3c4c(OC(C)=O)c(C)c5c(c4[C@@H](COC1=O)N1[C@@H]3[C@H]3c4c(cc(C)c(OC)c4OCC=C)C[C@@H]([C@@H]1C#N)N3C)OCO5)N(C(=O)c1cccnc1)CC2	> 1000 nM	680 nM	390 nM
C=CCOc1cc2c(cc1OC)[C@@]1(CS[C@@H]3c4c(OC(C)=O)c(C)c5c(c4[C@@H](COC1=O)N1[C@@H]3[C@H]3c4c(cc(C)c(OC)c4OCC=C)C[C@@H]([C@@H]1C#N)N3C)OCO5)N(C(=O)c1ccnc3ccccc13)CC2	420 nM	420 nM	310 nM
C=CCOc1cc2c(cc1OC)[C@@]1(CS[C@@H]3c4c(OC(C)=O)c(C)c5c(c4[C@@H](COC1=O)N1[C@@H]3[C@H]3c4c(cc(C)c(OC)c4OCC=C)C[C@@H]([C@@H]1C#N)N3C)OCO5)N(C(=O)c1cccc3ncccc13)CC2	640 nM	550 nM	320 nM
C=CCOc1cc2c(cc1OC)[C@@]1(CS[C@@H]3c4c(OC(C)=O)c(C)c5c(c4[C@@H](COC1=O)N1[C@@H]3[C@H]3c4c(cc(C)c(OC)c4OCC=C)C[C@@H]([C@@H]1C#N)N3C)OCO5)N(C(=O)c1ccc3ncccc3c1)CC2	260 nM	180 nM	150 nM
C=CCOc1cc2c(cc1OC)[C@@]1(CS[C@@H]3c4c(OC(C)=O)c(C)c5c(c4[C@@H](COC1=O)N1[C@@H]3[C@H]3c4c(cc(C)c(OC)c4OCC=C)C[C@@H]([C@@H]1C#N)N3C)OCO5)N(C(=O)c1ccc(Br)cc1)CC2	> 1000 nM	730 nM	480 nM
C=CCOc1cc2c(cc1OC)[C@@]1(CS[C@@H]3c4c(OC(C)=O)c(C)c5c(c4[C@@H](COC1=O)N1[C@@H]3[C@H]3c4c(cc(C)c(OC)c4OCC=C)C[C@@H]([C@@H]1C#N)N3C)OCO5)N(C(=O)c1ccccc1Br)CC2	> 1000 nM	> 1000 nM	> 1000 nM
COc1cc2c(cc1O)CCN(C(=O)c1ccccc1)[C@]21CS[C@@H]2c3c(OC(C)=O)c(C)c4c(c3[C@@H](COC1=O)N1[C@@H]2[C@H]2c3c(cc(C)c(OC)c3O)C[C@@H]([C@@H]1C#N)N2C)OCO4	1 nM	1.1 nM	0.37 nM
COc1cc2c(cc1O)CCN(C(=O)c1ccc([N+](=O)[O-])cc1)[C@]21CS[C@@H]2c3c(OC(C)=O)c(C)c4c(c3[C@@H](COC1=O)N1[C@@H]2[C@H]2c3c(cc(C)c(OC)c3O)C[C@@H]([C@@H]1C#N)N2C)OCO4	1.1 nM	1 nM	0.38 nM
COc1cc2c(cc1O)CCN(C(=O)c1cccc([N+](=O)[O-])c1)[C@]21CS[C@@H]2c3c(OC(C)=O)c(C)c4c(c3[C@@H](COC1=O)N1[C@@H]2[C@H]2c3c(cc(C)c(OC)c3O)C[C@@H]([C@@H]1C#N)N2C)OCO4	0.43 nM	0.73 nM	0.14 nM
COc1cc2c(cc1O)CCN(C(=O)c1ccncc1)[C@]21CS[C@@H]2c3c(OC(C)=O)c(C)c4c(c3[C@@H](COC1=O)N1[C@@H]2[C@H]2c3c(cc(C)c(OC)c3O)C[C@@H]([C@@H]1C#N)N2C)OCO4	0.2 nM	0.3 nM	0.045 nM
COc1cc2c(cc1O)CCN(C(=O)c1cccnc1)[C@]21CS[C@@H]2c3c(OC(C)=O)c(C)c4c(c3[C@@H](COC1=O)N1[C@@H]2[C@H]2c3c(cc(C)c(OC)c3O)C[C@@H]([C@@H]1C#N)N2C)OCO4	0.4 nM	0.72 nM	0.13 nM
COc1cc2c(cc1O)CCN(C(=O)c1ccnc3ccccc13)[C@]21CS[C@@H]2c3c(OC(C)=O)c(C)c4c(c3[C@@H](COC1=O)N1[C@@H]2[C@H]2c3c(cc(C)c(OC)c3O)C[C@@H]([C@@H]1C#N)N2C)OCO4	0.23 nM	0.16 nM	0.067 nM
COc1cc2c(cc1O)CCN(C(=O)c1cccc3ncccc13)[C@]21CS[C@@H]2c3c(OC(C)=O)c(C)c4c(c3[C@@H](COC1=O)N1[C@@H]2[C@H]2c3c(cc(C)c(OC)c3O)C[C@@H]([C@@H]1C#N)N2C)OCO4	0.36 nM	0.92 nM	0.086 nM
COc1cc2c(cc1O)CCN(C(=O)c1ccc3ncccc3c1)[C@]21CS[C@@H]2c3c(OC(C)=O)c(C)c4c(c3[C@@H](COC1=O)N1[C@@H]2[C@H]2c3c(cc(C)c(OC)c3O)C[C@@H]([C@@H]1C#N)N2C)OCO4	0.16 nM	0.043 nM	0.045 nM
C=CCOc1cc2c(cc1OC)[C@@]1(CS[C@@H]3c4c(OC(C)=O)c(C)c5c(c4[C@@H](COC1=O)N1[C@@H]3[C@H]3c4c(cc(C)c(OC)c4OCC=C)C[C@@H]([C@@H]1C#N)N3C)OCO5)N(C(=O)/C=C/c1ccccc1)CC2	> 1000 nM	> 1000 nM	630 nM
C=CCOc1cc2c(cc1OC)[C@@]1(CS[C@@H]3c4c(OC(C)=O)c(C)c5c(c4[C@@H](COC1=O)N1[C@@H]3[C@H]3c4c(cc(C)c(OC)c4OCC=C)C[C@@H]([C@@H]1C#N)N3C)OCO5)N(C(=O)/C=C/c1ccc([N+](=O)[O-])cc1)CC2	8500 nM	7500 nM	520 nM
COc1cc2c(cc1O)CCN(C(=O)/C=C/c1ccccc1)[C@]21CS[C@@H]2c3c(OC(C)=O)c(C)c4c(c3[C@@H](COC1=O)N1[C@@H]2[C@H]2c3c(cc(C)c(OC)c3O)C[C@@H]([C@@H]1C#N)N2C)OCO4	0.33 nM	0.24 nM	0.053 nM
COc1cc2c(cc1O)CCN(C(=O)/C=C/c1ccc([N+](=O)[O-])cc1)[C@]21CS[C@@H]2c3c(OC(C)=O)c(C)c4c(c3[C@@H](COC1=O)N1[C@@H]2[C@H]2c3c(cc(C)c(OC)c3O)C[C@@H]([C@@H]1C#N)N2C)OCO4	2.4 nM	0.81 nM	0.6 nM
C=CCOc1c(OC)c(C)cc2c1[C@@H]1[C@@H]3[C@@H]4SC[C@]5(C(=O)OC[C@H](c6c7c(c(C)c(OC(C)=O)c64)OCO7)N3[C@@H](C#N)[C@H](C2)N1C)c1cc(OC)c(O)cc1CCN5C(=O)/C=C/c1ccc([N+](=O)[O-])cc1	9.8 nM	5 nM	2.7 nM
COc1cc2c(cc1O)CCN[C@]21CS[C@@H]2c3c(OC(C)=O)c(C)c4c(c3[C@H](COC1=O)N1[C@@H]2[C@H]2c3c(cc(C)c(OC)c3O)C[C@@H]([C@@H]1C#N)N2C)OCO4 [ECTEINASCIDIN 770]	2.4 nM	0.81 nM	0.6 nM
